Laboratory results as given in ChEMBL document CHEMBL1154647, “Synthesis, spectral characterization and biological evaluation of phosphorylated derivatives of galanthamine” (Eur J Med Chem, 2010).
≈ marks a conversion by molar mass, not a printed value.

Tests used:
Escherichia coli [1] = experiment: Antibacterial activity against Escherichia coli at 1 mg/mL after 18 hrs by disc diffusion assay; format: functional; conditions: read-out: IZ
Procedure, shortened: (§1)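 Bacteria were grown in nutrient broth at 37 °C for 18 h on a rotary shaker at 150 rpm. Compounds were dissolved in DMF. Nutrient agar plates were dried at 35–36 °C for about 30 min, and test strains were spread on the surface. Discs were applied, and plates were inverted and incubated at 37 °C. A DMF blank was run.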

Escherichia coli [2] = experiment: Antibacterial activity against Escherichia coli at 2 mg/mL after 18 hrs by disc diffusion assay; format: functional; conditions: read-out: IZ; procedure, shortened: as §1
Brain [3] = experiment: Antioxidant activity in Wistar rat brain assessed as reduction in glutathione content; format: functional, tissue-based
Procedure, shortened: (§2)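 Wistar rat brain was homogenised 1:40 (w/v) in 0.1 M phosphate buffer, pH 7.4, with 1 mM EDTA. Total glutathione (GSH + GSSG) and reduced GSH were assayed spectrophotometrically from optical density, using net rate against a standard-curve slope and intercept, times a dilution factor. Homogenate protein was measured by the Lowry method.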

Bacillus subtilis [4] = experiment: Antibacterial activity against Bacillus subtilis after 18 hrs; format: functional
Bacillus subtilis [5] = experiment: Antibacterial activity against Bacillus subtilis at 1 mg/mL after 18 hrs by disc diffusion assay; format: functional; conditions: read-out: IZ; procedure, shortened: as §1
[6] = Inhibition of superoxide dismutase in Wistar rat brain; format: tissue-based
Bacillus subtilis [7] = experiment: Antibacterial activity against Bacillus subtilis at 2 mg/mL after 18 hrs by disc diffusion assay; format: functional; conditions: read-out: IZ; procedure, shortened: as §1
Staphylococcus aureus [8] = experiment: Antibacterial activity against Staphylococcus aureus after 18 hrs; format: functional
Klebsiella pneumoniae [9] = experiment: Antibacterial activity against Klebsiella pneumoniae after 18 hrs; format: functional
Klebsiella pneumoniae [10] = experiment: Antibacterial activity against Klebsiella pneumoniae at 2 mg/mL after 18 hrs by disc diffusion assay; format: functional; conditions: read-out: IZ; procedure, shortened: as §1
Catalase = target: T1, Catalase (Rattus norvegicus, UniProt P04762); experiment: Inhibition of catalase in Wistar rat brain
T1 sequence (P04762 whole entry): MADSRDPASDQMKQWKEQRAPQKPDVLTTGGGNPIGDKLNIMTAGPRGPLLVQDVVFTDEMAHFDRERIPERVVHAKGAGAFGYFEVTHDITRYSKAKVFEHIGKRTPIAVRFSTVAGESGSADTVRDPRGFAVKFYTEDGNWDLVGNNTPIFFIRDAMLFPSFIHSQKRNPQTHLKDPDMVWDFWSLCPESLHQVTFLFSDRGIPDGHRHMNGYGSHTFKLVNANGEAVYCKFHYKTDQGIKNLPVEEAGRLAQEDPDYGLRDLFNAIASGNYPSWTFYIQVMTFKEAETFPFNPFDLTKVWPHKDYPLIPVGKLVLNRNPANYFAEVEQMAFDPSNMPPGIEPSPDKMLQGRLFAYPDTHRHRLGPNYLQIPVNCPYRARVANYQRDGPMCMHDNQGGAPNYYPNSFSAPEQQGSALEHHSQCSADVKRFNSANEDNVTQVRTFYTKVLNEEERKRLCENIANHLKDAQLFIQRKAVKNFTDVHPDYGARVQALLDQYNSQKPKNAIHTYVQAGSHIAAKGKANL

Brain [11] = experiment: Antioxidant activity in Wistar rat brain assessed as lipid peroxidation; format: functional, tissue-based
Staphylococcus aureus [12] = experiment: Antibacterial activity against Staphylococcus aureus at 1 mg/mL after 18 hrs by disc diffusion assay; format: functional; conditions: read-out: IZ; procedure, shortened: as §1
Brain [13] = experiment: Antioxidant activity in Wistar rat brain assessed as glutathione content; format: functional; procedure, shortened: as §2
Staphylococcus aureus [14] = experiment: Antibacterial activity against Staphylococcus aureus at 2 mg/mL after 18 hrs by disc diffusion assay; format: functional; conditions: read-out: IZ; procedure, shortened: as §1
Brain [15] = experiment: Antioxidant activity in Wistar rat brain assessed as superoxide dismutase content; format: functional
Brain [16] = experiment: Antioxidant activity in Wistar rat brain assessed as inhibition of lipid peroxidation; format: functional, tissue-based
Escherichia coli [17] = experiment: Antibacterial activity against Escherichia coli after 18 hrs; format: functional
Brain [18] = experiment: Antioxidant activity in Wistar rat brain assessed as catalase content; format: functional
Klebsiella pneumoniae [19] = experiment: Antibacterial activity against Klebsiella pneumoniae at 1 mg/mL after 18 hrs by disc diffusion assay; format: functional; conditions: read-out: IZ; procedure, shortened: as §1

Row | Compound | zone of inhibition at 1000 µg/mL (Escherichia coli [1]) | zone of inhibition at 2000 µg/mL (Escherichia coli [2]) | EC50 (Brain [3]) | MIC (Bacillus subtilis [4]) | zone of inhibition at 1000 µg/mL (Bacillus subtilis [5]) | EC50 [6] | zone of inhibition at 2000 µg/mL (Bacillus subtilis [7]) | MIC (Staphylococcus aureus [8]) | MIC (Klebsiella pneumoniae [9]) | zone of inhibition at 2000 µg/mL (Klebsiella pneumoniae [10]) | EC50 (Catalase) | Activity (Brain [11]) | zone of inhibition at 1000 µg/mL (Staphylococcus aureus [12]) | Activity (Brain [13]) | zone of inhibition at 2000 µg/mL (Staphylococcus aureus [14]) | Activity (Brain [15]) | EC50 (Brain [16]) | MIC (Escherichia coli [17]) | Activity (Brain [18]) | zone of inhibition at 1000 µg/mL (Klebsiella pneumoniae [19])
1 | COc1ccc2c3c1O[C@H]1C[C@@H](O)C=C[C@@]31CCN(C)C2 [GALANTAMINE] | 1.47 mm | 2.02 mm | 4.21 mg/L (≈ 14.7 µM) | 0.18 mg/L (≈ 0.626 µM) | 1.65 mm | 3.84 mg/L (≈ 13.4 µM) | 2.25 mm | 1 mg/L (≈ 3.48 µM) | 0.62 mg/L (≈ 2.16 µM) | 2.21 mm | 5.06 mg/L (≈ 17.6 µM) | 70.7 µg/mL | 1.39 mm | 4.69 µg/mL | 2.66 mm | 29.37 µg/mL | 4.93 mg/L (≈ 17.2 µM) | 0.7 mg/L (≈ 2.44 µM) | 283.44 µg/mL | 1.83 mm
2 | VITAMIN E [listing 1 of 2 here] | – | – | 0.99 mg/L | – | – | 1.03 mg/L | – | – | – | – | 1.48 mg/L | – | – | – | – | – | 1.22 mg/L | – | – | –
3 | COc1ccc2c3c1O[C@H]1C[C@@H](OP(=O)(NCCN)N(CCCl)CCCl)C=C[C@@]31CCN(C)C2 (stereo partly drawn) | 2.33 mm | 4.9 mm | 2.43 mg/L (≈ 4.56 µM) | 0.12 mg/L (≈ 0.225 µM) | 1.57 mm | 2.77 mg/L (≈ 5.19 µM) | 3.9 mm | 0.49 mg/L (≈ 0.919 µM) | 0.33 mg/L (≈ 0.619 µM) | 4.8 mm | 2.73 mg/L (≈ 5.12 µM) | 72.5 µg/mL | 2.35 mm | 4.84 µg/mL | 3.51 mm | 30.29 µg/mL | 2.88 mg/L (≈ 5.4 µM) | 0.55 mg/L (≈ 1.03 µM) | 285.48 µg/mL | 2.89 mm
4 | VITAMIN E [listing 2 of 2 here] | – | – | – | – | – | – | – | – | – | – | – | 82.8 µg/mL | – | 43.6 µg/mL | – | 32.3 µg/mL | – | – | 403 µg/mL | –
5 | COc1ccc2c3c1O[C@H]1C[C@@H](OP(=O)(Oc4ccc([N+](=O)[O-])cc4)SCCO)C=C[C@@]31CCN(C)C2 (stereo partly drawn) | 3.62 mm | 4.38 mm | 1.49 mg/L (≈ 2.72 µM) | 0.1 mg/L (≈ 0.182 µM) | 1.81 mm | 1.55 mg/L (≈ 2.83 µM) | 3.06 mm | 0.29 mg/L (≈ 0.529 µM) | 0.36 mg/L (≈ 0.656 µM) | 5.01 mm | 4.25 mg/L (≈ 7.75 µM) | 72.8 µg/mL | 2.5 mm | 4.77 µg/mL | 4.91 mm | 29.69 µg/mL | 2.64 mg/L (≈ 4.81 µM) | 0.34 mg/L (≈ 0.62 µM) | 288.58 µg/mL | 2.36 mm
6 | COc1ccc2c3c1O[C@H]1C[C@@H](OP(=O)(OCCO)N(CCCl)CCCl)C=C[C@@]31CCN(C)C2 (stereo partly drawn) | 1.57 mm | 3.18 mm | 2.02 mg/L (≈ 3.77 µM) | 0.28 mg/L (≈ 0.523 µM) | 1.63 mm | 1.98 mg/L (≈ 3.7 µM) | 4.89 mm | 0.42 mg/L (≈ 0.784 µM) | 0.57 mg/L (≈ 1.06 µM) | 4.76 mm | 2.21 mg/L (≈ 4.13 µM) | 68.2 µg/mL | 3.03 mm | 4.67 µg/mL | 5.02 mm | 29.02 µg/mL | 2.87 mg/L (≈ 5.36 µM) | 0.5 mg/L (≈ 0.934 µM) | 291.27 µg/mL | 1.65 mm
